In brackets after ≈: the same amount, converted by molar mass.
Columns and labels:
[1] = Kinetic solubility of the compound in potassium phosphate buffer at pH 6.8 by turbidometric analysis; assay type: physicochemical; settings: read-out: Kinetic_solubility
[2] = biological target: T1, Protein deacetylase HDAC6 (Homo sapiens, UniProt Q9UBN7); assay: Inhibition of N-terminal GST-tagged recombinant HDAC6 (unknown origin) assessed as deacetylation of Ac-Arg-Gly-Lys (Ac) after 1 hr by fluorescence plate reader analysis in presence of trypsin
T1 sequence (Q9UBN7 whole entry): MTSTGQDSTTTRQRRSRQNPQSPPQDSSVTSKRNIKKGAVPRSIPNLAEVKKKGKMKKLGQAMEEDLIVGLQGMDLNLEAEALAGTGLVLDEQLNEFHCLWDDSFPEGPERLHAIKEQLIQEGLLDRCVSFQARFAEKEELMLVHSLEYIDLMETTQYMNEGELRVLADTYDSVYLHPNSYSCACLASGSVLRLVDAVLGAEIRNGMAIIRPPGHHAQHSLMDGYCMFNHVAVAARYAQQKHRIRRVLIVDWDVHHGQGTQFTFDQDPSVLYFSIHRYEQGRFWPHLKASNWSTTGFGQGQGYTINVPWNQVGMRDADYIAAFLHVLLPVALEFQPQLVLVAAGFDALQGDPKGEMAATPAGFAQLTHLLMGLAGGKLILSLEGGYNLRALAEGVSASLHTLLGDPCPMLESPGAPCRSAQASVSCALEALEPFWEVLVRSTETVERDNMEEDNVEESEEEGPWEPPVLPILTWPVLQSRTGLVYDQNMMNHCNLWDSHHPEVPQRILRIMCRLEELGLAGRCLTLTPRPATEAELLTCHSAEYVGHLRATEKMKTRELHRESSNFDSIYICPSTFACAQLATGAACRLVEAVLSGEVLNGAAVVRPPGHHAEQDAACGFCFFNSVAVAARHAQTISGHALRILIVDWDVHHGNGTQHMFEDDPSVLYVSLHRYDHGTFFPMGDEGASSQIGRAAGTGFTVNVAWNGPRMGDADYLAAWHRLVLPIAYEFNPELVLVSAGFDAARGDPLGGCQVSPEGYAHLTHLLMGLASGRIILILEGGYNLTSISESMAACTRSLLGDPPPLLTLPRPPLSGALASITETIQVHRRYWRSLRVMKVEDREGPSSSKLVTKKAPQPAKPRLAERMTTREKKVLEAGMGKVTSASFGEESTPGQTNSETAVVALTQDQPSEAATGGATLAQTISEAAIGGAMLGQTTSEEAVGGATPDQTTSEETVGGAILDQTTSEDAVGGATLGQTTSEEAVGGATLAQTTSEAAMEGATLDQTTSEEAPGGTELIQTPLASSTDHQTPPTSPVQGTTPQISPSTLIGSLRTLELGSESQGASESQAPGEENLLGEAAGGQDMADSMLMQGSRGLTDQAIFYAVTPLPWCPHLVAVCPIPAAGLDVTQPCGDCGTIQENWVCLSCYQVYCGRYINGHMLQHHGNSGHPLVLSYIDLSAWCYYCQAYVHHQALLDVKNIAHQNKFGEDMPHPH

[3] = biological target: T2, Protein deacetylase HDAC6 (Homo sapiens) (UniProt Q9UBN7); assay: Inhibition of HDAC6 in human HeLa cells using acetyl tubulin as substrate assessed as Ac-Lys accumulation in nuclear histones at 20 uM after 24 hrs by immunofluorescence assay relative to control
T2 sequence (whole entry): T1 sequence (Q9UBN7 whole entry)

[4] = biological target: T1, Protein deacetylase HDAC6; assay: Inhibition of HDAC6 in human HeLa cells using acetyl tubulin as substrate assessed as Ac-tubulin accumulation in cytosol after 6 hrs by immunofluorescence assay
[5] = Selectivity ratio of IC50 for HDAC1/2 in human HeLa cell nuclear extract to IC50 for N-terminal GST-tagged recombinant HDAC6 (unknown origin); assay type: cell-based
Outline: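 HDAC6 leg: 1 nM GST-HDAC6 with 8 μM Ac-Arg-Gly-Lys(Ac)-AMC. Nuclear-extract leg: 30 μg/mL HeLa nuclear extract (mainly HDAC1/2) with 20 μM of the same substrate in 50 mM Tris-Cl, 137 mM NaCl, 2.7 mM KCl, 1 mM MgCl2, pH 8.0.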

Homo sapiens = species on record: Homo sapiens; assay: Selectivity ratio of IC50 for full length C-terminal His6x-tagged recombinant human HDAC8 to IC50 for N-terminal GST-tagged recombinant HDAC6 (unknown origin)

SMILES | solubility kinetic [1] | IC50 [2] | inhibition [3] | IC50 [4] | Ratio IC50 (Homo sapiens) | Ratio IC50 [5]
CC(C)(C)C(=O)N1CCc2sc(C(=O)NO)cc2C1 | > 200 µM | 47 nM | < 20% | 177 nM | 40 | 64
O=C(NO)c1ccc(CNC(=O)C2CCCCC2)cc1 | > 200 µM | 76 nM |  |  | 40 | 84
O=C(NO)c1cc2c(s1)CCN(C(=O)C1CCCCC1)C2 | > 200 µM | 36 nM | < 20% | 162 nM | 40 | 47
Cn1cccc1C(=O)NCc1ncc(C(=O)NO)s1 | > 200 µM | 52 nM |  |  | 40 | 123
CC(C)(C)C(=O)NCc1ccc(C(=O)NO)cc1 | > 200 µM | 79 nM |  |  | 40 | 200
O=C(NO)c1ccc2c(c1)CCN(S(=O)(=O)c1ccc(C(F)(F)F)cc1)C2 | 25 µM (≈ 10 µg/mL) | 60 nM | < 20% | 1300 nM |  | 610
CC(C)(C)C(=O)N1CCc2cc(C(=O)NO)sc2C1 | > 200 µM | 35 nM | < 20% | 158 nM | 40 | 71
O=C(NO)c1cc2c(s1)CN(C(=O)C1CCCCC1)CC2 | > 200 µM | 20 nM | < 20% | 50 nM |  | 50
Cn1cccc1C(=O)NCc1cnc(C(=O)NO)s1 | > 200 µM | 12000 nM |  |  |  | 8
O=C(NO)c1ccc2c(c1)CCCN(C(=O)C1CCCCCC1)C2 | > 200 µM | 340 nM | < 20% | 2900 nM | 40 | > 200

Second part, led by results:

solubility kinetic [1] | IC50 [2] | inhibition [3] | IC50 [4] | Ratio IC50 (Homo sapiens) | SMILES | Ratio IC50 [5]
> 200 µM | 24 nM | < 20% | 18 nM |  | Cn1cccc1C(=O)N1CCc2sc(C(=O)NO)cc2C1 | 30
> 200 µM | 120 nM | < 20% | 580 nM | 40 | CC(C)(C)C(=O)N1CCc2ccc(C(=O)NO)cc2CC1 | 340
> 200 µM | 50 nM | < 20% | 540 nM |  | O=C(NO)c1ccc2c(c1)CCN(C(=O)C1CCCCC1)C2 | 730
> 200 µM | 120 nM | < 20% | 3090 nM | 40 | O=C(NO)c1ccc2c(c1)CCCN(C(=O)c1ccc(-c3ccccc3)cc1)C2 | 60
> 200 µM | 59 nM | < 20% | 2600 nM | 40 | O=C(NO)c1ccc2c(c1)CCN(C(=O)c1ccc(-c3ccccc3)cc1)CC2 | 340
> 200 µM | 490 nM | < 20% | 3680 nM | 40 | CC(C)(C)C(=O)N1CCCc2cc(C(=O)NO)ccc2C1 | > 200
> 200 µM | 19 nM |  |  | 40 | Cn1cccc1C(=O)NCc1ccc(C(=O)NO)s1 | 202
> 200 µM | 54 nM | < 20% | 340 nM |  | O=C(NO)c1ccc2c(c1)CCN(C(=O)C1CCCCCC1)C2 | 650
> 200 µM | 120 nM | < 20% | 2000 nM | 40 | O=C(NO)c1ccc2c(c1)CCN(C(=O)C1CCCCCC1)CC2 | 340
> 200 µM | 130 nM | < 20% | 1510 nM | 40 | Cn1cccc1C(=O)N1CCc2ccc(C(=O)NO)cc2CC1 | 480
> 200 µM | 28 nM | < 20% | 5 nM |  | Cn1cccc1C(=O)N1CCc2cc(C(=O)NO)sc2C1 | 14

Source: ChEMBL document CHEMBL2429834, “Potent histone deacetylase inhibitors derived from 4-(aminomethyl)-N-hydroxybenzamide with high selectivity for the HDAC6 isoform” (J Med Chem, 2013)
